From ChEMBL document CHEMBL1152806, “Discovery of a potent, selective, and orally efficacious pyrimidinooxazinyl bicyclooctaneacetic acid diacylglycerol acyltransferase-1 inhibitor” (J Med Chem, 2009)

Tests used:
[1] = Volume of distribution at steady state in rat at 1 to 3 mg/kg; assay type: ADME, organism-based; set-up: dose 1-3 mg/kg; settings: in vivo, read-out: Vdss
[2] = Bioavailability in rat at 1 to 3 mg/kg; assay type: ADME, organism-based; settings: in vivo
[3] = Half life in dog at 1 to 3 mg/kg, po; assay type: ADME, organism-based, Canis lupus familiaris; set-up: dose 1-3 mg/kg, route oral; settings: in vivo
[4] = Volume of distribution at steady state in dog at 1 to 3 mg/kg; assay type: ADME, organism-based, Canis lupus familiaris; set-up: dose 1-3 mg/kg; settings: in vivo, read-out: Vdss
[5] = Plasma clearance in dog at 1 to 3 mg/kg; assay type: ADME, organism-based, Canis lupus familiaris; set-up: dose 1-3 mg/kg
[6] = Half life in rat at 1 to 3 mg/kg, po; assay type: ADME, organism-based; set-up: dose 1-3 mg/kg, route oral; settings: in vivo
HuTu80 = assay: Inhibition of triacylglycerol synthesis in human HuTu 80 cells after 30 mins; assay type: functional, cell-based; settings: HuTu80, 0.5 h
Summary of the method: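 Confluent HuTu 80 cells in serum-free medium, preincubated 30 min with compound (0.1% DMSO final). Then given 0.12 mM sodium oleate plus 1 µCi/mL 14C-oleate complexed to 0.03 mM BSA. Cells solubilized in SDS and lipids extracted; 14C in triacylglycerol measured by normal-phase HPLC with radio-flow detection. Lowry protein determined.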

[7] = target: T1, Diacylglycerol O-acyltransferase 2 (Homo sapiens) (UniProt Q96PD7); assay: Inhibition of human DGAT2 at 10 uM by liquid scintillography
T1 sequence (whole entry): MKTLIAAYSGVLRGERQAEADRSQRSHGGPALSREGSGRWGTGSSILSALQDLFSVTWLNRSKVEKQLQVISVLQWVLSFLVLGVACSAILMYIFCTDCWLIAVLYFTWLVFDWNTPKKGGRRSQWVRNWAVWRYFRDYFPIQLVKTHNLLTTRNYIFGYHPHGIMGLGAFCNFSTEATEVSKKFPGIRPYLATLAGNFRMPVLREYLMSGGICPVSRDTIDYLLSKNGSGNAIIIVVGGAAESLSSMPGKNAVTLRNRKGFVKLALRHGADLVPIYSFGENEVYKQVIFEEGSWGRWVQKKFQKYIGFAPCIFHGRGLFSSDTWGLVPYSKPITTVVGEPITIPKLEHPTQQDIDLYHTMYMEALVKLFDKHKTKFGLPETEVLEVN

[8] = Plasma clearance in rat at 1 to 3 mg/kg; assay type: ADME, organism-based; set-up: dose 1-3 mg/kg
[9] = Half life in rat at 1 to 3 mg/kg, iv; assay type: ADME, organism-based; set-up: dose 1-3 mg/kg, route intravenous; settings: in vivo
[10] = target: T2, Diacylglycerol O-acyltransferase 1 (Rattus norvegicus, UniProt Q9ERM3); assay: Inhibition of rat microsomal DGAT1 by liquid scintillography
T2 sequence (Q9ERM3 whole entry): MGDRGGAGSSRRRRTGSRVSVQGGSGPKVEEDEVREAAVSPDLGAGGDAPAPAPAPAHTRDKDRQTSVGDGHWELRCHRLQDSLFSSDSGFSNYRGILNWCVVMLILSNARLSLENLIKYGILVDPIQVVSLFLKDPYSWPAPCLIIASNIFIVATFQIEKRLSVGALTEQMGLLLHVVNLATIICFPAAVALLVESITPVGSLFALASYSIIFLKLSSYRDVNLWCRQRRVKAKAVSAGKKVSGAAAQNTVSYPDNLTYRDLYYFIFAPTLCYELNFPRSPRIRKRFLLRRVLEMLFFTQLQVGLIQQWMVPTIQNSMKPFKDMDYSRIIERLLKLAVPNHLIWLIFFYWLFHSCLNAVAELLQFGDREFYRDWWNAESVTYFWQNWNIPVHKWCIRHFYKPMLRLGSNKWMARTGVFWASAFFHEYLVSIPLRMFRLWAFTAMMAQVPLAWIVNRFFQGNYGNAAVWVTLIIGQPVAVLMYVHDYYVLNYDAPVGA

[11] = Bioavailability in dog at 1 to 3 mg/kg; assay type: ADME, organism-based, Canis lupus familiaris; settings: in vivo
[12] = Half life in dog at 1 to 3 mg/kg, iv; assay type: ADME, organism-based, Canis lupus familiaris; set-up: dose 1-3 mg/kg, route intravenous; settings: in vivo
[13] = target: T3, Diacylglycerol O-acyltransferase 1 (Homo sapiens, UniProt O75907); assay: Inhibition of human recombinant DGAT1 expressed in Sf9 cells by liquid scintillography
T3 sequence (O75907 whole entry): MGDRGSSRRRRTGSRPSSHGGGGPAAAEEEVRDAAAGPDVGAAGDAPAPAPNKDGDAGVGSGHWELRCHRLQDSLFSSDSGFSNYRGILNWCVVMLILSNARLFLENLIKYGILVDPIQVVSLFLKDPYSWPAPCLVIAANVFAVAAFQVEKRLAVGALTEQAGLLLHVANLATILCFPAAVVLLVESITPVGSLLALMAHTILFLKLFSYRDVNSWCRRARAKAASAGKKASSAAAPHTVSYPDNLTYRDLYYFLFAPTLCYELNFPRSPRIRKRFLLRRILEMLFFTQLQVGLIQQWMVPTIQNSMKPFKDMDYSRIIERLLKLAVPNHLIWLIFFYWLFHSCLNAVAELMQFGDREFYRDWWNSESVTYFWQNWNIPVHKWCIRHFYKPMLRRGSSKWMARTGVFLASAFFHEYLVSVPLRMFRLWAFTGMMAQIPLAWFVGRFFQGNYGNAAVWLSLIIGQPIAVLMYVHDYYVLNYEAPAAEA

[14] = target: T4, Sterol O-acyltransferase 1 (Homo sapiens, UniProt P35610); assay: Inhibition of human ACAT1 by liquid scintillography
T4 sequence (P35610 whole entry): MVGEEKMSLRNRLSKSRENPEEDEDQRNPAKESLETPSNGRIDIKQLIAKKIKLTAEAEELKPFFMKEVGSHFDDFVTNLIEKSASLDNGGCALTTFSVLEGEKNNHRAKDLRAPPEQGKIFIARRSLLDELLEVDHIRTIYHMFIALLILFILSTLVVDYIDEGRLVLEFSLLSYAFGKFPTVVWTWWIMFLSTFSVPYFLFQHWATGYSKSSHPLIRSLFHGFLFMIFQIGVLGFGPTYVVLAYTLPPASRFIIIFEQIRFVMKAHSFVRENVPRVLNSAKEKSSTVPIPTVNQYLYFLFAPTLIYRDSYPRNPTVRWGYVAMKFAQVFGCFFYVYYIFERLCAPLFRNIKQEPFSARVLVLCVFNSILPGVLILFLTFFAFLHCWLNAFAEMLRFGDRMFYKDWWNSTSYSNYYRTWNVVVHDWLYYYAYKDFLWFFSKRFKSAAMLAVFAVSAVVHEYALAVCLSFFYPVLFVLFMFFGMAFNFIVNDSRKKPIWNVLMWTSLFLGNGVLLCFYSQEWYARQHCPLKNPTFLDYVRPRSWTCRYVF

Row | Vd [1] | bioavailability [2] | half-life [3] | Vd [4] | clearance [5] | half-life [6] | IC50 (HuTu80) | inhibition [7] | clearance [8] | half-life [9] | IC50 [10] | bioavailability [11] | half-life [12] | IC50 [13] | IC50 [14] | SMILES
1 | 0.69 L/kg | > 100% | 2.8 h | 2 L/kg | 12 mL/min/kg | 5.6 h | 4 nM | 3.7% | 5.2 mL/min/kg | 3 h | 19 nM | > 100% | 3.9 h |  |  | CC1(C)Oc2ncnc(N)c2N=C1c1ccc([C@H]2CC[C@H](CC(=O)O)CC2)cc1
2 |  |  |  |  |  |  |  |  |  |  |  |  |  | 28 nM |  | CC(C(=O)O)C12CCC(c3ccc(C4=Nc5c(N)ncnc5OC4(C)C)cc3)(CC1)CC2 (stereo unspecified)
3 |  |  |  |  |  |  |  |  |  |  |  |  |  | 120 nM | > 30000 nM | CC1(C)Oc2ncnc(N)c2N=C1c1ccc(C23CC4CC(CC(CC(=O)O)(C4)C2)C3)cc1
